# Data taken from the M2OR odorant receptor database.
# How the values were obtained:
# Settings in all cases: stereoisomer not certain
# O51D1 I89V = tested on: O51D1 I89V
# In short: (§1)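 Whether a receptor–molecule pair is responsive (active) rests on the original authors' judgment that its measured signal was statistically different from baseline. Pairs without that judgment are non-responsive (inactive). Sources used varied assay methods, commonly transient luciferase assays in mammalian cell lines.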
# O51F1 [1] = tested on: O51F1
# In short: as §1
# Target sequence in this assay (as listed by the source): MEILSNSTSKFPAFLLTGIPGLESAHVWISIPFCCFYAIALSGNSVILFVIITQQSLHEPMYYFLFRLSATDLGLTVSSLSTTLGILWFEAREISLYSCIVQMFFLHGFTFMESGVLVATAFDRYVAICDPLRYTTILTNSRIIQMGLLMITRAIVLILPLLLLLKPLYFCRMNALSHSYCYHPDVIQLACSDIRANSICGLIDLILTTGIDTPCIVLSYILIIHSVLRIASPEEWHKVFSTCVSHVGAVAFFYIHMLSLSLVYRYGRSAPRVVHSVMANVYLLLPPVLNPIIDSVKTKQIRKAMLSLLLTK
# O51F1 [2] = tested on: O51F1; remark: listed apart in the source
# In short: as §1
# Target sequence in this assay (as listed by the source): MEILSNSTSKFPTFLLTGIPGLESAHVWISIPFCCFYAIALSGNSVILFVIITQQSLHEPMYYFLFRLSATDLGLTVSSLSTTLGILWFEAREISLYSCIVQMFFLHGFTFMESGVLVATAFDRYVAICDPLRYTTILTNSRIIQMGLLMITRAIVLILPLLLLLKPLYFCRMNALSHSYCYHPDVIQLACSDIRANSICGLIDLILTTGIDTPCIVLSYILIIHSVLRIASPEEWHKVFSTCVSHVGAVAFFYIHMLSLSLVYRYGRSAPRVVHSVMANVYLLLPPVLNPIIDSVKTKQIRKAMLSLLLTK
# O51F2 Y341S = tested on: O51F2 Y341S
# O51F2 Y341S, sequence (as listed by the source, stated change not applied): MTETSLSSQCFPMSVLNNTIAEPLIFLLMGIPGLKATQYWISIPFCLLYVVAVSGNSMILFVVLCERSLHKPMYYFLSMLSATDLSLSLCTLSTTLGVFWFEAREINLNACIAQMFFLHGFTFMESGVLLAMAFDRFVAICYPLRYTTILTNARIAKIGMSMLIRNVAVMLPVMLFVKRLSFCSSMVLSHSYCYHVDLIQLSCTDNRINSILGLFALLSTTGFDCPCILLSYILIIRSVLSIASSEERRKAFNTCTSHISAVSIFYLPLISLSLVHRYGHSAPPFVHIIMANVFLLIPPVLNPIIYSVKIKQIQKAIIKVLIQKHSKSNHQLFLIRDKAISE
# In short: as §1
# O51G1 = tested on: O51G1
# O51G1, sequence (as listed by the source): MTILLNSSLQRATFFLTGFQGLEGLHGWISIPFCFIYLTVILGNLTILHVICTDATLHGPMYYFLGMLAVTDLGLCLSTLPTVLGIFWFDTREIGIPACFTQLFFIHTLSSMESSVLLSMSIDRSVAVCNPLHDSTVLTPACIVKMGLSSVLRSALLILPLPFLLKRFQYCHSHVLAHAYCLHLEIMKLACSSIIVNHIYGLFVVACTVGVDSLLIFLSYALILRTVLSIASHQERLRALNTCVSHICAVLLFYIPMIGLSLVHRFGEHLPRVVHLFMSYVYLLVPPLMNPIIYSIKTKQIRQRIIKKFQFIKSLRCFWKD
# In short: as §1
# O51I1 V164L = tested on: O51I1 V164L
# O51I1 V164L, sequence (as listed by the source, stated change not applied): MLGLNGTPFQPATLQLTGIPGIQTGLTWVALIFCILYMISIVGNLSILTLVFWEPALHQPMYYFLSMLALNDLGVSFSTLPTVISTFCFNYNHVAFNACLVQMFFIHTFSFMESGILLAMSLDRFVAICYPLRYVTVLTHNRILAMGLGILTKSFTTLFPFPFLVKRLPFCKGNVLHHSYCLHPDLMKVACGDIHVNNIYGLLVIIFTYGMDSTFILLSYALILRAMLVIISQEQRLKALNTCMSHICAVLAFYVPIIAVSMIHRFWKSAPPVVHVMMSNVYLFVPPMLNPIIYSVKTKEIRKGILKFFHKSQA
# In short: as §1
# O51J1 R75H I202V = tested on: O51J1 R75H I202V
# In short: as §1
# O51L1 [3] = tested on: O51L1
# In short: as §1
# Target sequence in this assay (as listed by the source): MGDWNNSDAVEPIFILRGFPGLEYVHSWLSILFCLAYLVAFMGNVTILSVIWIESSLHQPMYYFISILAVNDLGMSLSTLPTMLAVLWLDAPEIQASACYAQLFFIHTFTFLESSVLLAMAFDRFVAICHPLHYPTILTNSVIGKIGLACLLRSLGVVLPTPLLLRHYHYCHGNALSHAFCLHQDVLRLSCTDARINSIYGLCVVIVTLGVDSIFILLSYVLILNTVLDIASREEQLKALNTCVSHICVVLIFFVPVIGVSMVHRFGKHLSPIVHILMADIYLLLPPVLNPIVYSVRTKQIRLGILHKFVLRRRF
# O51L1 [4] = tested on: O51L1; remark: listed apart in the source
# In short: as §1
# Target sequence in this assay (as listed by the source): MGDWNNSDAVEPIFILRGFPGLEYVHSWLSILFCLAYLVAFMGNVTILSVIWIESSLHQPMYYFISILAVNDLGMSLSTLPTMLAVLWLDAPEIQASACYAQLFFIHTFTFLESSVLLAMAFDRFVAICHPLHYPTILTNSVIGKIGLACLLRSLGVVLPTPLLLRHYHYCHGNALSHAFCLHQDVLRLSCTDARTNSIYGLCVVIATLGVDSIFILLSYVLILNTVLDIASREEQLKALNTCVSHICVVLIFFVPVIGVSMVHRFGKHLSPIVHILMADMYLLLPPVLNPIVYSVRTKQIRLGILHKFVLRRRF
# O51T1 = tested on: O51T1
# O51T1, sequence (as listed by the source): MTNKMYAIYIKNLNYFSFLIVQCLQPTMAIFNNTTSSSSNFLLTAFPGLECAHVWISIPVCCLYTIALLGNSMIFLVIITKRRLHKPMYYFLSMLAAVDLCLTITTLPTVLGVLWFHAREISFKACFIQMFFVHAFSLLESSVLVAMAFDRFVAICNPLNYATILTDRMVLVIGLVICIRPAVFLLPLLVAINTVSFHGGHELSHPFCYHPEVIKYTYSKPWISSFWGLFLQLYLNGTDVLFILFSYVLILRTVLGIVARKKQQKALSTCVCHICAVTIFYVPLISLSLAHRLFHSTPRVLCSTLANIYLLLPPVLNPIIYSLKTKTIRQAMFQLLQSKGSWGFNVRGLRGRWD
# In short: as §1
# 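Also: active if original authors judged signal statistically different from baseline.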
# O51D1 I89V, sequence (as listed by the source, stated change not applied): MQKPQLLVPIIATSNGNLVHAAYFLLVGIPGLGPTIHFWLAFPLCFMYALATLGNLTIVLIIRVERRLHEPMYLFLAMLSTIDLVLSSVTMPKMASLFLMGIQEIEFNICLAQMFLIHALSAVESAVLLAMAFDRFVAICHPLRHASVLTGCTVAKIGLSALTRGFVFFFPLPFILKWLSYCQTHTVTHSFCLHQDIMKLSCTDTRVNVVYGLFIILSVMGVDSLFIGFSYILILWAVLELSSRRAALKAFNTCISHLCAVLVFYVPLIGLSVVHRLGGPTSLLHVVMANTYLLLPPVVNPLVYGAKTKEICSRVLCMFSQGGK
compound,measurement,setting,value
C=CCOC(=O)Cc1ccccc1,odorant receptor agonist call,O51D1 I89V,inactive
same,odorant receptor agonist call,O51F1 [1],inactive
same,odorant receptor agonist call,O51F1 [2],inactive
same,odorant receptor agonist call,O51F2 Y341S,inactive
same,odorant receptor agonist call,O51G1,inactive
same,odorant receptor agonist call,O51I1 V164L,inactive
same,odorant receptor agonist call,O51J1 R75H I202V,inactive
same,odorant receptor agonist call,O51L1 [3],active
same,odorant receptor agonist call,O51L1 [4],active
same,odorant receptor agonist call,O51T1,inactive
